The full list was thinned out, with hits kept by preference.
Hsp70 act: Hsp70 transcriptional activators, primary screen, cell-based, HeLa, Hsp70 promoter luciferase, luminescence, 10 µM | HeLa Hsp70 promoter luciferase reporter; scaled: vehicle 0, proteasome-inhibitor control 100% | activation, % at 10 µM | 200,000 tested, 0.04% active | AID 1203, 2008;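 active means activation above the mean across all tested compounds plus 3 SD, cutoff set per campaign, cut at about 5.5% in these data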
L major viab: Leishmania major promastigote growth inhibition, primary screen. Leishmania major promastigotes, resazurin fluorescence viability. AID 1063, 2008. inhibition, % at 10 µM. 200,000 tested, 9% active; in the data active means inhibition above about 50%;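 further: promastigotes grown with compound for 44 hours at 28 °C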
HSF1 activator: HSF-1 activators, primary screen, NIH3T3-HGL cells, MG132 stress, luminescence, single point. NIH3T3-HGL HSF-1 luciferase reporter, 8 h; 100% = twice DMSO control signal. activation, % at 9 µM. 300,000 tested, 1.7% active. AID 504408, 2011;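 active means mean replicate activation of at least 50% with a set share of replicates each reaching 50%; inconclusive means only one of those two conditions met; inactive means mean below 50% and too few replicates reaching it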
HSF1 inhib: HSF1 inhibitors in luciferase reporter cells, primary screen, cell-based, NIH3T3, luminescence. 300,000 tested, 0.77% active. activity change, negative = inhibition, % at 7.5 µM (by protocol). NIH3T3-HGL HSE-luciferase, MG132-induced, luminescence 8 h; hits give low values;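 active means more than half of replicate wells show activity change below -50%, luminescence cut by over half; inconclusive means some wells, but at most half, below -50%; inactive means no replicate well below -50%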;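 further: luciferase reports HSF-1 transcriptional activity via heat shock element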
T cruzi repl: inhibitors of intracellular T. cruzi growth, primary screen, luminescence, NIH3T3 host cells; T. cruzi beta-gal in NIH3T3, 90 h; inhibition, % (no concentration beside the values); 300,000 tested, 1.4% active;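 active means mean inhibition across valid replicates above about 55%, limit read from the data; inconclusive means mean below that limit but half or more replicates reach it; inactive means mean below it, under half of replicates reach it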;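 further: signal also drops with host cell toxicity which is not excluded here; higher percent means less beta-gal luminescence so fewer parasites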
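Material: NIH/3T3 host cells with β-galactosidase reporter T. cruzi; Input: 5,000 host fibroblasts per well; Medium: DMEM, 2% fetal bovine serum; Compound: 50 nL DMSO compound solution per well; Schedule: 3 h host attachment, then at least 90 h co-culture; Detection: luminescent β-galactosidase signal after 60 min lysis.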
Of the large screens only hits and unclear results are named; the others gave an inactive call.

CC1CCCC(C)N1CC(O)COc1c(F)cc(Br)cc1F (stereo not given)	L major viab 74
COC(=O)Cn1c(C)nc([N+](=O)[O-])c1Br	none
O=C(COC(=O)c1cccc(S(=O)(=O)N2CCN(c3ccccc3)CC2)c1)NCC1CCCO1 (stereo not given)	none (no result: Hsp70 act, L major viab)
COC(=O)c1nn(-c2nc(-c3cccc(OC)c3)cc(C(F)(F)F)n2)cc1[N+](=O)[O-]	L major viab 90
O=C(O)c1cc2ccc3cccc4ccc(c1)c2c34	none (no result: Hsp70 act, L major viab)
FC(F)(F)c1ccc(Sc2nnc(-c3cccs3)n2CC2CCCO2)nc1 (stereo not given)	HSF1 activator 58.3
Cn1c(O)c(C=Nc2ccc(Br)cc2)sc1=O	HSF1 activator 58
O=c1c2c(-c3ccccc3)csc2ncn1/N=C/c1c2ccccc2cc2ccccc12	L major viab 100
O=C(CCC(=O)Nc1ccc(Br)cc1)N/N=C/c1cc([N+](=O)[O-])ccc1O	none
O=C(Nc1nnc(SCc2ccc(F)cc2)s1)c1ccccn1	L major viab 98.8, HSF1 activator 222.9
CCOC(=O)c1cnc(Nc2nc3ccccc3o2)nc1CSc1ncccn1	none
CCCc1cc(=O)oc2cc(OCC(=O)NCCc3c[nH]c4ccccc34)ccc12	none (no result: Hsp70 act, L major viab)
CC(C)n1c(=O)n(CC(=O)NCC2CCCO2)c(=O)c2c3c(sc21)COC(C)(C)C3 (stereo not given)	none (no result: Hsp70 act, L major viab)
Cc1cccc(N2C(=O)/C(=C\c3ccc(OC(F)F)cc3)c3ccccc3C2=O)c1	none
Cc1ccccc1NC(=O)COC(=O)CCc1nc2ccccc2c(=O)[nH]1	none
O=C(Nc1cccn(Cc2cccc(F)c2)c1=O)NC1CCCCC1	L major viab 83
COc1ccccc1CNC(=O)Cn1ccsc1=N	none (no result: Hsp70 act, L major viab)
Cc1ccc2c(c1)S/C(=C/c1ccc[n+](CCO)c1)N2C	L major viab 82, T cruzi repl 61
COc1cccc(NC(=O)CSc2c3c(nc4ccccc24)CCCC3)c1	HSF1 activator 62
CCN(CC)Cc1cc(NC2=NS(=O)(=O)c3ccccc32)ccc1OC(=O)c1ccccc1	L major viab 98
Cc1ccc(C(=O)OCC(=O)NC2CCCCC2)s1	none
Cc1cccc(OCC(=O)Nc2ccncc2)c1C	HSF1 inhib -68 (no result: Hsp70 act, L major viab)
O=C(NC1CCCCC1)c1cc2cc(Br)ccc2o1	HSF1 activator 68 (no result: Hsp70 act, L major viab)
COc1ccccc1NC(=S)N(CCc1c(C)[nH]c2ccccc12)Cc1cccs1	none
O=C(CCNC(=O)c1ccccc1Cl)Nc1nccs1	none
COc1cccc(-n2cc(CNCc3cn(C)nc3-c3ccccc3F)cn2)c1	none
CCCCn1c(=O)nc2n(-c3ccc(Cl)cc3)c3ccccc3cc-2c1=O	none
Cc1cc(C)cc(NC(=S)NCCN2CCOCC2)c1	none
O=c1c(Cl)c(Cl)cnn1Cc1nnc(-c2ccc(Cl)cc2)o1	L major viab 100, HSF1 inhib inconclusive, T cruzi repl 60
CN(C)S(=O)(=O)c1ccc(C(=O)Nc2nnc(SCc3cccc(F)c3)s2)cc1	L major viab 52.3
CC1CN(S(=O)(=O)c2ccc(C(=O)Nc3nc(-c4cc5ccccc5o4)cs3)cc2)CC(C)O1 (stereo not given)	none
O=C(Nc1cccc(NC(=O)c2ccc([N+](=O)[O-])o2)c1)c1ccco1	HSF1 activator 92.6 (no result: Hsp70 act, L major viab)
Cc1cc(C)nc(SC/C=C/c2ccccc2)n1	none (no result: Hsp70 act, L major viab)
CC(=O)NCCCc1nc2ccccc2n1Cc1cc(C)ccc1C	none
CCN1CCN(c2nc(N)c([N+](=O)[O-])c(Nc3ccc(C)c(C)c3)n2)CC1	L major viab 60
Cc1ccc(C)c(N2CCN(C3CCCCC3NS(=O)(=O)c3ccccc3)CC2)c1 (stereo not given)	none (no result: Hsp70 act, L major viab)
Cn1c(CN2CCOCC2)nc2cc(NC(=O)COc3ccccc3)ccc21	none (no result: HSF1 activator, HSF1 inhib, T cruzi repl)
CCC(CO)[n+]1c(C)cc(/C=C2\Sc3ccccc3N2Cc2ccccc2)cc1C (stereo not given)	L major viab 100.4 (no result: HSF1 activator, HSF1 inhib, T cruzi repl)
O=C(/C=C/c1ccc(Cl)c([N+](=O)[O-])c1)Nc1cccnc1	none
CCOC(=O)Cn1c2[n+](c3ccccc31)CC(O)CS2 (stereo not given)	none
CSc1ccccc1NC(=S)NCc1ccc(Cl)cc1	HSF1 activator 64 (no result: Hsp70 act, L major viab)
CC(=O)Nc1ccc(OCC(O)Cn2c3ccccc3c3ccccc32)c(C)c1 (stereo not given)	L major viab 75.2, T cruzi repl 55.8
O=C(NCCc1nc2ccccc2[nH]1)/C(=C/c1ccco1)NC(=O)c1ccccc1Br	none
O=C(/C=C/c1cccs1)N1CCCC1	none (no result: Hsp70 act, L major viab)
COc1ccc(CN2CCN(Cc3cc4ccccc4o3)CC2CCO)cc1C (stereo not given)	T cruzi repl 55 (no result: Hsp70 act, L major viab)
CCCN(CC1CC1)C(=O)COC(=O)c1[nH]c(C)c(C(=O)OCC)c1C	L major viab 80
CCOc1ccccc1CN1CCN(Cc2nc3ccccc3s2)CC1CCO (stereo not given)	T cruzi repl 58
CCCCn1c(-c2cccc3ccccc23)nc2cc3[nH]c(=O)c(C(C)C)nc3cc21	T cruzi repl 63 (no result: Hsp70 act, L major viab)
COc1ccc(Cc2nc3ccccc3n2CC(=O)N/N=C/c2ccccc2)cc1OC	none
CCN(CC)c1ccc(C=Nc2ccc(N(C)C)cc2)c(O)c1	none
CCCCCCCN(C(=O)CCl)c1cccc(C)c1	HSF1 inhib -93
O=C(Nc1cccn2ncnc12)C(F)(F)F	HSF1 activator 63
CC1=Nc2cc(C(=O)NCc3ccco3)ccc2Sc2ccc(C)cc21	L major viab 59
COc1ccc(CCNC(=O)c2cc(C)oc2C)cc1OC	none (no result: Hsp70 act, L major viab)
O=C(O)c1cc(S(=O)(=O)N2CCCCC2)ccc1Cl	none (no result: Hsp70 act, L major viab)
COc1ccc(/C(C)=N/NC(=O)c2nnn(-c3nonc3N)c2-c2cccs2)cc1OC	none (no result: Hsp70 act, L major viab)
COc1ccc(S(=O)(=O)NCC(c2cccnc2)N2CCN(Cc3ccccc3)CC2)cc1 (stereo not given)	T cruzi repl 55 (no result: Hsp70 act, L major viab)
Cc1c(C(=O)Nc2cccc(Cl)c2)c2ccccn2c1CCc1ccncc1	L major viab 75, T cruzi repl 56
CNC(=O)NC(=S)NC(=O)c1ccccc1Cl	HSF1 inhib -76
COc1cccc(-c2nc(CS(=O)CC(=O)NC3CCCCC3)c(C)o2)c1 (stereo not given)	none (no result: Hsp70 act, L major viab)
O=C(/C=N/NC(=O)c1ccc(Cl)cc1Cl)c1ccccc1	HSF1 activator 57 (no result: Hsp70 act, L major viab)
CC(C)[C@@H](C(=O)OCC(=O)Nc1ccc2c(c1)OCO2)N1C(=O)c2ccccc2C1=O	L major viab 82
CCN(CC(=O)c1c(N)n(C)c(=O)n(C)c1=O)c1cccc2ccccc12	HSF1 activator 85
CCn1c(=O)n(CC)c2cc(S(=O)(=O)Nc3cc(C)cc(C)c3C#N)ccc21	none
Cn1cc(CN2CCCC(CNC(=O)c3ccc4c(c3)OCO4)C2)c2ccccc21 (stereo not given)	T cruzi repl 66
CCCCNC(=S)NNC(=O)c1ccoc1C	none
COc1cc(C(C)=O)ccc1COc1ccc(C(=O)O)cc1OC	none (no result: Hsp70 act, L major viab)
Brc1ccc(-c2ccc(/C=N/Nc3nc4ccccc4[nH]3)o2)cc1	L major viab 80, HSF1 activator 163, T cruzi repl 62
CC(C)(C)N=C1C([N+](=O)[O-])=CC=C2C1=NC1(CCCCC1)N2O	none

Screening results as filed in PubChem BioAssay.
